Data reported in ChEMBL document CHEMBL4513216, “Probing the Open Global Health Chemical Diversity Library for Multistage-Active Starting Points for Next-Generation Antimalarials” (ACS Infect Dis, 2020).

Assay: Toxicity liver stage against HepG2, at 10uM
Type: cell-based
Set-up: test concentration 10 uM, cell line HepG2-A16-CD81EGFP
Conditions: human, HepG2-A16-CD81EGFP cells; read-out: INHIBITION
Outline: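 Uninfected HepG2-A16-CD81EGFP cells, 3 × 10^3 per well, 1536-well, plated on prespotted compound at 10 μM final, parasite-free screening media added to match infected plates; puromycin 10 μM positive, DMSO 0.5% negative; run in parallel with 48 h PbLuc assay at 37 °C, 5% CO2; viability by CellTiter-Glo luminescence, normalized to controls.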

SMILES	cytotoxicity at 10 µM [%]
CC(C)N1C[C@H](O)C[C@H]1c1nc(-c2ccc(OC(F)(F)F)cc2)no1	-3.72
CCC(CC)C(=O)N1CCN(Cc2cc(=O)c3ccccc3[nH]2)CC1	-9.55
COc1cccc2ccn(CC(=O)NC(C)C)c12	-37
COCc1nnc(NC(=O)CN2C(=O)c3ccccc3NC2C(C)C)s1 (stereo not given)	-4.19
O=C(NCc1ccc2c(c1)OCO2)c1ccc(N2CCCCC2)nn1	-9.7
CN1C(=O)CCCC12CCCN(C(=O)c1cc(F)cc(F)c1)C2 (stereo not given)	-1.54
CCc1ccc(CN2CCc3[nH]nc(C(=O)N4CCNC(=O)C4)c3C2)o1	17.5
Cc1noc(-c2ccc(-n3ncc(C(=O)O)c3C)nc2)n1	0.748
CC1=Nc2c(c(O)nn2C(C)C)C(c2cn(C)nc2C)S1 (stereo not given)	-3.53
O=C(Cn1nc2c(cc1=O)CSCC2)NC(Cc1ccccc1)C(=O)O (stereo not given)	-10.1
CS(=O)(=O)NC[C@@H]1OC[C@H]2CN(C(=O)c3ccc[nH]3)CC[C@H]21	0.253
CCN1CCC2(CC1)NC(=O)c1cc(Br)ccc1-n1nnnc12	1.47
CC(C)n1cc(S(=O)(=O)N2CCCCCC2)cn1	10
CCc1nc(NCC(=O)N2CCOCC2)c2c(n1)c(C)nn2CC	7.05
CN1CCCC1CCNC(=O)c1ccccc1-n1cnc(CN)c1 (stereo not given)	8.6
CNc1ncccc1CN1CCN(C)CC(C(N)=O)C1 (stereo not given)	0.106
CC(=O)N1CCCC(c2nnc3n2CCN(C(=O)C2CCCCC2)C3)C1 (stereo not given)	0.685
Cc1cc2nccc(C3CCCN(C(=O)c4cnccn4)C3)n2n1 (stereo not given)	10.5
Cc1nc(N(C)C)cc(C2(C)CCNCC2)n1	-6.07
CC1CCc2nc(NS(=O)(=O)c3cnn(C)c3)sc2C1 (stereo not given)	-0.842
CCC(Sc1ncc(CO)n1C)c1ccccc1 (stereo not given)	-45.3
Cc1ccc(C)c(-n2ncc(NC(=O)NC3(C)CCOC3)c2C)c1 (stereo not given)	-41.6

SMILES	cytotoxicity at 10 µM [%]
CCCn1ccnc1-c1cccc(NC2CCOC2)c1 (stereo not given)	-3.1
O=S(=O)(N1CCCC1)N1CCN(CC2CCCO2)CC1 (stereo not given)	-0.185
CCc1ocnc1C(=O)N1CCOC(c2nc(C(C)C)n[nH]2)C1 (stereo not given)	7.43
Cc1noc(CCCNC(=O)C2CSCN2C(=O)C(C)(C)C)n1 (stereo not given)	-54.4
Cc1cc(NC(=O)N2CCOCC2)nn1-c1ccccc1Cl	11.1
O=C(NCC1CCC1)c1cccc(CN2CCS(=O)(=O)CC2)c1	-7.89
CCSc1cc(C(=O)NC2CCN(C(=O)c3ccccc3)CC2)ccn1	13.5
Cn1cc(N2CCC(NC(=O)c3ccccc3F)C2=O)cn1 (stereo not given)	-1.26
CCC(CC)c1cc(CNC(=O)N2CCC(n3cncn3)CC2)on1	-4.16
CCCc1nc(C)c(C(=O)NCC2CCN(C3CC3)C2)s1 (stereo not given)	-9.34
O=C(Nc1ccc(CC(=O)N2CCSCC2)cc1)NC1CCCC1	-7.01
O=C(Nc1ccc(F)c(-n2cccc2)c1)NC1(CCO)CCOCC1	8.67
CC(=O)N1CCCN(Cc2cc(F)cc(Br)c2)CC1	7.72
CCN(Cc1noc(C2CC2)n1)Cc1ccc(C#N)cc1F	-1.74
CN(CC(=O)c1ccc2[nH]c(=O)[nH]c2c1)Cc1ccc2c(c1)OCO2	5.34
COCCN1CCCN(C(=O)c2oc(C)nc2C)CC1	2.04
COCCCN(Cc1ccccc1Cl)C1CCS(=O)(=O)C1 (stereo not given)	17.1
N#Cc1cccc(CN(CCO)Cc2ccsc2)c1	19.6
O=C(CNc1ccccc1S(=O)(=O)C(F)F)NCc1ccco1	-53
O=C(NCC1(O)CCOC1)NCC1(c2ccccc2Cl)CC1 (stereo not given)	-45.7
COc1ccc(C(CO)NC(=O)Nc2cccnc2)cc1 (stereo not given)	-15.7
Cc1ncc(CNC(=O)Nc2cc(C(F)(F)F)c[nH]c2=O)s1	-10.2

SMILES	cytotoxicity at 10 µM [%]
Cn1ncc2c1C(COCC1CC1)CN(S(C)(=O)=O)C2 (stereo not given)	-73.6
N#Cc1cccc(N2CC3(CCN(C(=O)NC4CC4)C3)CC2=O)c1 (stereo not given)	-0.987
CN(C)CC(=O)N1CCc2onc(Cn3cccn3)c2C1	-3.83
CN1CCC2(CC1)CN(C(=O)c1cccnc1)Cc1ccccc12	-66.2
O=C1CC(c2cccnc2)C2(CCN(C(=O)c3ccncc3)CC2)N1 (stereo not given)	-6.64
Cn1cc(CN2C[C@@H]3[C@@H](C2)OCC(=O)N3Cc2ccncc2)cn1	-7.9
CCOc1ncccc1CNc1cc(COC)ncn1	6.41
COCC(NC(=O)c1cn2ccsc2n1)c1ccnn1C (stereo not given)	-47.8
Cc1nccn1CCC1CCCCN1Cc1cnc(N(C)C)nc1 (stereo not given)	1.45
Fc1cccc(-c2noc3c2CN(Cc2cncn2C2CC2)CC3)c1	-1.24
NC(=O)COc1ccc(CN2CCNC(C(=O)NC3CC3)C2)cc1Cl (stereo not given)	0.887
Cc1ccc2nc(C)c(C)c(C(=O)N3CCC4(CCO4)CC3)c2c1	0.707
CC(C)c1nccn1C(C)C(=O)NCc1noc(Cc2cccs2)n1 (stereo not given)	-4.91
Cc1cccc2nc(C(=O)N3CCC4(CCC(=O)N(C)C4)CC3)c(F)n12	-0.103
c1c[nH]c(-c2cn(CCSc3cnn[nH]3)nn2)n1	-47.5
N#Cc1ccc(C(=O)N2CCCC3(C=Cc4ccccc4O3)CC2)cn1 (stereo not given)	11.8
Cc1cc(C(=O)N2CCCC(C(=O)c3cccs3)C2)c(=O)[nH]c1C (stereo not given)	-7.01
Cc1cccc(-n2ncc3c2CCCC3NCc2cnn(C)c2C)c1C (stereo not given)	13.8
Cc1ccc(-c2ccnc(N[C@H]3COC[C@@H]3N3CCCC3)n2)c(C)n1	-1.45
Cc1ccc(C)c(-n2cc(CN3CCOCC3)c(-c3ccccc3)n2)c1	13.1
CCc1nc(N2CCCN(c3ncccn3)CC2)c2cnn(C)c2n1	2.22
CS(=O)(=O)N1CCCC1C(=O)Nc1cnc2n1CCCC2 (stereo not given)	2.72

SMILES	cytotoxicity at 10 µM [%]
CCN1CCN(C(=O)CCC2CCN(C(=O)CCSC)CC2)CC1	-1.56
Cc1cc(N2CCN(C(=O)C(C)n3ccnc3C(C)C)CC2)cc(C)n1 (stereo not given)	-3.59
COc1ncccc1CN1CCc2[nH]cnc2C1CCSC (stereo not given)	-13.7
COCCN1CC(c2nc(CC3CCN(C)CC3)no2)CCC1=O (stereo not given)	2.06
COc1nccc(N2CCN(Cc3ccc(C)cc3)C(=O)C2)c1C#N	-16.5
O=C1N(Cc2ccccc2F)CCCC12CCN(C1CCSCC1)C2 (stereo not given)	0.0366
Clc1ccccc1C1(c2ccnc(-c3ncccn3)n2)CCNCC1	-6.28
COCc1noc(-c2ccc(N(C)Cc3cc(C)no3)nc2)n1	-17.2
O=C(c1cccn1Cc1cccs1)N1CCN2CCCCC2C1 (stereo not given)	-7.42
OCCN1CCN(Cc2coc(-c3cccc(Cl)c3)n2)CC1	-21.6
O=C(NCC1CCOC1)N1CCN(Cc2ccc3c(c2)OCO3)CC1 (stereo not given)	-4.33
CC(C)c1ncc2c(n1)CN(Cc1nc(-c3ccsc3)no1)CC2	2.05
O=C(NCc1cc[nH]n1)N1CCN(c2ncccn2)CC1	-3.29
CCCc1n[nH]c(C2CN(C(=O)c3cccc4[nH]ncc34)CCO2)n1 (stereo not given)	-2.87
O=C1NCCN1C1CCN(Cc2coc(-c3ccccc3)n2)CC1	-1.54
c1ccc(-n2nc(CNC3CCc4ncnn4C3)c3c2CCC3)cc1 (stereo not given)	-12.9
CN1CCOC(CNC(=O)COc2ccc(F)cc2F)C1 (stereo not given)	-5.51
Cc1nc(C)n(CC2CCCN(CC(=O)Nc3nnc(C)s3)C2)n1 (stereo not given)	-18.9
c1cncc(CNC2CCc3ncnn3C2)c1 (stereo not given)	-7.91
CC(C)c1nnc(CN2CCN(C(C)c3nc(C4CC4)no3)CC2)o1 (stereo not given)	3.48
CN(Cc1nc2ccccc2n1C)CC1CCCN1c1cccnn1 (stereo not given)	-4.41
COc1cccc(-c2nc(CNCCCn3cccn3)cs2)c1	-19.7

SMILES	cytotoxicity at 10 µM [%]
CC(C)c1nn(C)c(N2CCOCC2)c1CNCC(=O)N(C)C	-4.3
CCN(CC)C(=O)C(c1ccccc1)N1CCn2c(C)nnc2C1 (stereo not given)	5.57
O=C(CCc1cnn(-c2ccccc2)c1)N1CCCC(n2cccn2)C1 (stereo not given)	2.1
O=C(CN1CCC(c2ccnn2CCO)CC1)NCC1CC1	-3.25
CCn1ccnc1CN1CCOC(CNc2cccnn2)C1 (stereo not given)	0.762
Cc1ccccc1OC1CCN(CC(=O)Nc2cnn(C)c2C)CC1	-8.09
CC(C)NC(=O)[C@@]12CCO[C@@H]1CCN(Cc1ccc3c(c1)OCO3)C2	-1.34
O=C(CC1CC1)NCc1cn2c(n1)CN(Cc1nccs1)CC2	-74.1
Cn1cc(CN2CCn3cc(CNC(=O)CC4CC4)nc3C2)cn1	-83.3
Cc1oncc1C(=O)N1CC[C@H]2[C@H](C[C@@H](CN(C)C)N2CC2CC2)C1	2.84
CN(C)C(=O)c1cnc2n1CCN(Cc1cccc(C#N)c1)C2	-77.3
Cc1cc(CN2C[C@@H]3COC[C@@H](C(=O)N4CCCCO4)[C@@H]3C2)oc1C	-72.8
CN(Cc1ccco1)[C@@H]1CN(CC2CCOCC2)[C@@H]2CCCO[C@H]12	-76.4
CC1c2ncc(CN3CCN(C)CC3)n2CCN1Cc1cnn(C)c1 (stereo not given)	7.77
O=C1CC(c2ccncc2)C2(CCN(C(=O)NC3CC3)CC2)N1 (stereo not given)	-3.46
CN(C)C(=O)CN1C(=O)CCC12CCN(Cc1cccn1C)CC2	6.45
C[C@@H](N)C(=O)N1CC2(CCNCC2)c2cc(Cl)ccc21	-2.42
Cc1ccoc1C(=O)N1C[C@H](OCc2cccnc2)[C@H]2OCCC[C@H]21	-5.28
CN(C)CCOCC1CN(Cc2cccs2)Cc2ccnn2C1 (stereo not given)	-0.903
c1cnc(N2CCO[C@@H]3CN(Cc4ccoc4)C[C@@H]3C2)nc1	-1.36
O=C(Cc1ccncc1)N1C[C@@H]2CC[C@H]1CN(Cc1cccnc1)C2	2.89
CC(=O)Nc1ccsc1C(=O)N1CC[C@H]2CC[C@@H](C1)N2C	-1.47
